In the library only some 1.9% were active in any assay of this set; here they are far more common.
HCV NS3 hel inh = inhibitors of Hepatitis C virus NS3 helicase. inhibition, % at 10.9 µM. NS3 helicase DNA unwinding, Cy5 molecular beacon fluorescence. AID 1800. 290,000 tested, 0.56% active;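 active = inhibition above the mean of all tested compounds plus 3 SD, set per campaign, cut at about 35% in these data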
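Material: hepatitis C virus NS3 helicase domain fragment enzyme; measured by: Cy5 fluorescence, 0 and 60 min reads; control set: DMSO and thioflavine S; incubation: 60 min unwinding reaction at 25 °C after ATP addition; read-out basis: % inhibition from 60/0 min fluorescence ratio, DMSO 0%, thioflavine S 100%; repeats: singlicate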
VIM-2 inhibitor = inhibitors of Pseudomonas aeruginosa VIM-2 metallo-beta-lactamase. purified VIM-2, nitrocefin hydrolysis, epi-absorbance fluorescence. inhibition, % at 5.6 µM. 290,000 tested, 0.89% active;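 active = inhibition above the mean of all tested compounds plus 3 SD, cutoff set per screening run, cut at about 7.5% in these data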;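 note: red hydrolysis product quenches plate fluorescence so inhibitors raise well fluorescence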
DNA FID counter-1 = counter-screen for HCV NS3 helicase inhibitors: DNA intercalator displacement. DNA fluorescent intercalator displacement, fluorescence. inhibition, % at 7.9 µM. 290,000 tested, 0.17% active. AID 1845;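 note: higher means more ethidium bromide displaced from hairpin DNA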
IMP-1 inhibitor = blocks Pseudomonas aeruginosa IMP-1 metallo-beta-lactamase; purified IMP-1, nitrocefin hydrolysis, epi-absorbance fluorescence; inhibition, % at 5.6 µM; AID 1556; 290,000 tested, 0.45% active;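 active = inhibition above the mean plus 3 SD of all compounds in the same screening run, cut at about 4.5% in these data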
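System: purified IMP-1 / Input: IMP-1 dispensed at 0.2 nM / Medium: 50 mM HEPES pH 7.1, 50 µM ZnSO4, 0.05% Brij 35 / Timing: 15 min enzyme–compound preincubation, then 25 min nitrocefin reaction, 25 °C / Technique: plate fluorescence quenching by hydrolysis product, ex 480/em 530 nm / Repeats: singlicate testing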
NS3 helicase cf = confirmation of Hepatitis C virus NS3 helicase inhibitors | inhibition, % at 10.9 µM | 1,600 tested, 31% active | NS3 helicase DNA unwinding, Cy5 molecular beacon fluorescence | shares compounds with HCV NS3 hel inh | AID 1943;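 active = inhibition above the mean of all tested compounds plus 3 SD, cutoff set per campaign, cut at about 36% in these data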
DNA FID counter-2 = displaces DNA intercalator in HCV helicase counter-screen; shares compounds with HCV NS3 hel inh; DNA fluorescent intercalator displacement, fluorescence; inhibition, % at 7.9 µM; 1,600 tested, 4% active; AID 1945;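 note: higher means more displacement of ethidium bromide from the DNA hairpin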
A number is an active result; – = inactive; · = no result given. Cut-off read from the data, not from the text of the source, unless noted: active = inhibition above about 37%; inactive = the rest.

SMILES	HCV NS3 hel inh	VIM-2 inhibitor	DNA FID counter-1	IMP-1 inhibitor	NS3 helicase cf	DNA FID counter-2
CN1C(=O)C(CC(=O)O)S/C1=N\N=C\c1ccc(O)cc1O (configuration not stated)	–	–	–	–	·	·
COc1ccc(CC(=O)OCC(=O)NCc2ccccc2Cl)cc1OC	–	–	–	–	·	·
Cc1cccn2c(=O)c3cc(C(=O)NC4CCCCC4)n(C)c3nc12	–	–	–	–	·	·
Fc1cccc(/C=N/Nc2nncc3ccccc23)c1	–	–	–	–	·	·
Cc1cc2c(c(=O)o1)C(CCC1CCCCC1)C(C#N)=C(N)O2 (configuration not stated)	39	–	–	11	–	–
CCC(=O)Nc1ccc(C(=O)CSc2nnc(-c3ccccc3F)n2C2CC2)cc1	52	–	–	5.5	–	–
O=C(OCN1C(=O)c2ccccc2C1=O)c1cccnc1SC(F)F	–	–	–	–	·	·
Cc1ccc(C)n1N1C(=O)/C(=C\c2ccc(Cl)cc2)SC1=S	43	–	–	–	–	–
Cc1nn(-c2ccccc2)c2sc(-c3nnc(SCC(=O)O)o3)cc12	–	–	–	–	·	·
Cc1c(CC(=O)O)c(=O)oc2c(C)c(OCc3ccc(F)cc3F)ccc12	–	–	–	–	·	·
CCCNc1cc(C)c(C#N)c2nc3ccccc3n12	–	–	–	–	·	·
Cn1cc(C=C2C(=O)CC(C)(C)CC2=O)c2ccccc21	37.6	–	–	–	–	–
C=CCSc1n[nH]c(-c2ccc(OC)cc2)n1	38.6	–	–	–	–	–
CCn1c(-c2ccc(C)cc2)n[nH]c1=S	–	–	–	–	·	·
COc1ccc(OC)c(NC(=O)c2cc(S(=O)(=O)N3CCCC3)cn2C)c1	–	–	–	–	·	·
Cc1cc2nc(=O)c(/C=C3\C=Nc4ccccc43)c(N)n2o1	43	–	–	–	–	–
Cc1cccc(-n2c(-c3ccncc3)n[nH]c2=S)c1	–	–	–	–	·	·
COc1ccc(OC)c2sc(NC(=O)c3ccc(S(=O)(=O)N(C)C)cc3)nc12	41	–	–	–	–	–
O=C(O)c1ccccc1C(=O)c1ccc(-c2ccccc2)cc1	42.3	–	–	–	–	–
COC(=O)c1c(-c2ccc(C)cc2)csc1NC(=O)C1CC=CCC1C(=O)O (configuration not stated)	38.6	–	–	–	53.4	–
CCCCC1(C)OC(=O)C(=Cc2ccc(-c3ccc(Cl)c(C(=O)O)c3)o2)C(=O)O1 (configuration not stated)	67	–	–	29	77	–
COc1ccc(NC(=O)CC2C(=O)N(c3ccc(OC)cc3)C(=O)N2C(C)C)cc1 (configuration not stated)	46	–	–	–	–	–
Cc1sc(NC(=O)C2CCCCC2C(=O)O)c(C(N)=O)c1-c1ccc(C(C)C)cc1 (configuration not stated)	39.1	–	–	–	77.3	–
O=C(O)CN1C(=O)/C(=C\c2cc(Br)ccc2OCc2ccc([N+](=O)[O-])cc2)SC1=S	56	–	–	–	66	56
CCn1c2ccccc2c2nnc(SCC(N)=O)nc21	–	–	–	–	·	·
SMILES	HCV NS3 hel inh	VIM-2 inhibitor	DNA FID counter-1	IMP-1 inhibitor	NS3 helicase cf	DNA FID counter-2
Cc1noc(C)c1S(=O)(=O)N(CC(=O)NCc1ccccc1)c1ccc(C(C)C)cc1	–	–	–	–	·	·
Cc1ccc(NC(=O)Nc2cccs2)cc1	–	–	–	–	·	·
CCOC(=O)C1(CCCc2ccccc2)CCN(C(=O)CCC2=NNC(=O)CC2)CC1	–	–	–	–	·	·
COc1ccc(CCNC(=O)c2cc3c(=O)n4cccc(C)c4nc3n(Cc3ccco3)c2=N)cc1OC	38	–	–	–	–	–
Cc1ccc(-c2nn(Cc3ccccc3)cc2/C=C/C(=O)O)cc1	44	–	–	–	–	–
Cc1cnc(C(=O)OCC(=O)N(Cc2ccccc2)C(C)C)cn1	–	–	–	–	·	·
CCOC(=O)c1c(-c2ccccc2)csc1N1C(=O)Nc2ccccc2N1O	47.4	–	–	–	71.7	–
Cc1ccccc1COc1ccc(-c2nnn(CC(=O)O)n2)cc1	40	–	–	–	–	–
CC(=O)Oc1ccc(/C=N/NC2=NS(=O)(=O)c3ccccc32)cc1	–	–	–	–	·	·
Cc1ccc(NS(=O)(=O)c2ccc3c(c2)CCN3C(=O)CCC(=O)O)cc1Cl	48	–	–	–	–	–
CCOC(=O)NN1C(=O)c2ccccc2NC1c1ccc(OC)c(OC)c1 (configuration not stated)	–	–	–	–	·	·
Cc1ccc(-n2c(C)cc(-c3csc(N)n3)c2C)cc1	83.0	–	–	–	–	–
CC(=O)C1=C(O)C(=O)N(c2ccc(Br)cc2)C1c1ccc(Cl)cc1 (configuration not stated)	37	–	–	–	80	–
COc1ccc2[nH]c(C(=O)O)c(CCNC(C)=O)c2c1	–	–	–	–	·	·
Cc1c(O)c(CN2CCCCC2)cc2c1oc(=O)c1ccccc12	–	–	–	–	·	·
CCN(CC)c1ccc2nc3c4ccccc4c(=O)cc-3oc2c1	71.3	–	–	–	101.5	–
O=C1C(=O)N(Cc2ccncc2)C(c2cccc(O)c2)/C1=C(\O)c1ccc2c(c1)OCCO2 (configuration not stated)	41	–	–	–	–	–
O=C(COC(=O)CCc1c[nH]c2ccccc12)NCc1ccccc1	43	–	–	–	–	–
CCOc1cc(/C=C2\SC(=Nc3ccc(CC)cc3)NC2=O)ccc1OCC(=O)O	46	–	–	–	69	–
O=C(NC(=S)Nc1cccc(O)c1)c1ccco1	–	–	–	–	·	·
COCCn1c(N)c(Sc2ccccc2)c(=O)[nH]c1=O	–	–	–	–	·	·
Cc1ccccc1C(=O)c1cccn1CC(=O)NCc1ccccc1	–	–	–	–	·	·
CCCCc1c(C)nc2c(OC)cccc2c1SCC(=O)O	37	–	–	–	–	–
CCC(C)Nc1nc2ccccc2n2c(C)nnc12 (configuration not stated)	–	–	–	–	·	·
CCOC(=O)C1CCN(CC(O)COCc2ccc3c(c2)OCO3)CC1 (configuration not stated)	–	–	–	–	·	·
CCc1ccc(S(=O)(=O)N2CCN(c3ccccc3OC)CC2)cc1	–	–	–	–	·	·
S=C1NCCOCCOCCOCCNC(=S)N2CCOCCOCCN1CCOCCOCC2	–	–	–	–	·	·
COc1ccccc1N1C(=N)S/C(=C\c2ccc(-c3ccccc3C(=O)O)o2)C1=O	41.1	–	–	–	40.2	–
COc1ccc(N2C(=O)C3C(C2=O)C(C(=O)c2ccc(Cl)cc2)N2CCCC32)cc1 (configuration not stated)	40	–	–	–	–	–
O=C(OCC(O)COc1ccccc1)c1ccc([N+](=O)[O-])cc1 (configuration not stated)	–	–	–	–	·	·

Source: PubChem BioAssay (The Scripps Research Institute Molecular Screening Center)
